Converted amounts (≈) assume the structure as drawn.
Assays:
Vibrio cholerae = assay: Antibacterial activity against Vibrio cholerae MTCC 3906 assessed as growth inhibition after 24 to 48 hrs by broth microdilution method; type: functional
Clostridium tetani = assay: Antibacterial activity against Clostridium tetani MTCC 449 assessed as growth inhibition after 24 to 48 hrs by broth microdilution method; type: functional
Aspergillus fumigatus = assay: Antifungal activity against Aspergillus fumigatus MTCC 3008 assessed as growth inhibition after 24 to 48 hrs by broth microdilution method; type: functional
In short: (§1)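 Fungal nutrition used Sabouraud Dextrose broth with inoculum at 10⁸ CFU mL⁻¹ by turbidity. Serial compound dilutions were made in 2% DMSO in water. Growth was noted on subculture after 24 and 48 h. MIC was taken as the highest dilution preventing visible turbidity after spot subculture.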

Candida albicans = assay: Antifungal activity against Candida albicans MTCC 227 assessed as growth inhibition after 24 to 48 hrs by broth microdilution method; type: functional; in short: as §1
Streptococcus pneumoniae = assay: Antibacterial activity against Streptococcus pneumoniae MTCC 1936 assessed as growth inhibition after 24 to 48 hrs by broth microdilution method; type: functional
In short: (§2)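 Bacteria were grown in Mueller-Hinton broth with inoculum adjusted to 10⁸ CFU mL⁻¹ by turbidity. Compounds were serially diluted in 2% aqueous DMSO and incubated at 37 °C overnight. Growth was checked by subculture at 24 and 48 h. MIC was taken as the highest dilution with no turbidity after spot subculture.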

Escherichia coli = assay: Antibacterial activity against Escherichia coli MTCC 443 assessed as growth inhibition after 24 to 48 hrs by broth microdilution method; type: functional; in short: as §2
[1] = system: Mycobacterium tuberculosis; assay: Antitubercular activity against Mycobacterium tuberculosis H37Rv assessed as inhibition of colony formation at 100 ug/mL after 2 to 4 weeks by Lowensteine-Jensen method relative to control; type: functional
[2] = system: Mycobacterium tuberculosis; assay: Antitubercular activity against Mycobacterium tuberculosis H37Rv assessed as inhibition of colony formation at 250 ug/mL after 2 to 4 weeks by Lowensteine-Jensen method relative to control; type: functional
Plasmodium falciparum = assay: Antimalarial activity against chloroquine/quinine sensitive Plasmodium falciparum assessed as parasite growth inhibition after 48 hrs; type: functional, organism-based
Salmonella typhi = assay: Antibacterial activity against Salmonella typhi MTCC 98 assessed as growth inhibition after 24 to 48 hrs by broth microdilution method; type: functional, Salmonella enterica subsp. enterica serovar Typhi; conditions: Salmonella enterica
Bacillus subtilis = assay: Antibacterial activity against Bacillus subtilis MTCC 441 assessed as growth inhibition after 24 to 48 hrs by broth microdilution method; type: functional; in short: as §2

Row | SMILES | MIC (Vibrio cholerae) | MIC (Clostridium tetani) | MIC (Aspergillus fumigatus) | MIC (Candida albicans) | MIC (Streptococcus pneumoniae) | MIC (Escherichia coli) | inhibition at 100 µg/mL [1] | inhibition at 250 µg/mL [2] | IC50 (Plasmodium falciparum) | MIC (Salmonella typhi) | MIC (Bacillus subtilis)
1 | Cc1nn(-c2ccccc2)c(-n2ccnc2)c1C1C(C#N)=C(N)N(c2ccc(Cl)cc2)C2=C1C(=O)CC(C)(C)C2 (stereo not drawn) | 250 µg/mL (≈ 454 µM) | 125 µg/mL (≈ 227 µM) | 500 µg/mL (≈ 909 µM) | > 1000 µg/mL | 125 µg/mL (≈ 227 µM) | 500 µg/mL (≈ 909 µM) | 76% | 84% | 0.073 µg/mL (≈ 0.133 µM) | 500 µg/mL (≈ 909 µM) | 200 µg/mL (≈ 364 µM)
2 | CC1(C)S[C@@H]2[C@H](NC(=O)[C@H](N)c3ccccc3)C(=O)N2[C@H]1C(=O)O [AMPICILLIN] | 50 µg/mL (≈ 143 µM) | 100 µg/mL (≈ 286 µM) |  |  | 100 µg/mL (≈ 286 µM) | 10 µg/mL (≈ 28.6 µM) |  |  |  | 10 µg/mL (≈ 28.6 µM) | 100 µg/mL (≈ 286 µM)
3 | CCOC(=O)C1=C(N)N(c2cccc(O)c2)C2=C(C(=O)CC(C)(C)C2)C1c1c(C)nn(-c2ccccc2)c1-n1ccnc1 (stereo not drawn) | 125 µg/mL (≈ 216 µM) | 250 µg/mL (≈ 432 µM) | 1000 µg/mL (≈ 1730 µM) | 250 µg/mL (≈ 432 µM) | 200 µg/mL (≈ 346 µM) | 200 µg/mL (≈ 346 µM) | 9% | 12% | 0.072 µg/mL (≈ 0.124 µM) | 200 µg/mL (≈ 346 µM) | 500 µg/mL (≈ 864 µM)
4 | Cc1nn(-c2ccccc2)c(-n2ccnc2)c1C1C(C(N)=O)=C(N)N(c2ccc(O)cc2)C2=C1C(=O)CCC2 (stereo not drawn) | 500 µg/mL (≈ 959 µM) | 200 µg/mL (≈ 383 µM) | 1000 µg/mL (≈ 1920 µM) | 1000 µg/mL (≈ 1920 µM) | 250 µg/mL (≈ 479 µM) | 200 µg/mL (≈ 383 µM) | 60% | 67% | 0.033 µg/mL (≈ 0.0633 µM) | 100 µg/mL (≈ 192 µM) | 200 µg/mL (≈ 383 µM)
5 | Cc1ccc(N2C(N)=C(C(N)=O)C(c3c(C)nn(-c4ccccc4)c3-n3ccnc3)C3=C2CC(C)(C)CC3=O)cc1 (stereo not drawn) | 250 µg/mL (≈ 456 µM) | 200 µg/mL (≈ 365 µM) | 250 µg/mL (≈ 456 µM) | > 1000 µg/mL | 250 µg/mL (≈ 456 µM) | 200 µg/mL (≈ 365 µM) | 30% | 35% | 1.02 µg/mL (≈ 1.87 µM) | 200 µg/mL (≈ 365 µM) | 250 µg/mL (≈ 456 µM)
6 | C=C[C@H]1CN2CC[C@H]1C[C@H]2[C@H](O)c1ccnc2ccc(OC)cc12 [QUININE] |  |  |  |  |  |  |  |  | 0.268 µg/mL (≈ 0.826 µM) |  | 
7 | CCOC(=O)C1=C(N)N(c2ccccc2)C2=C(C(=O)CC(C)(C)C2)C1c1c(C)nn(-c2ccccc2)c1-n1ccnc1 (stereo not drawn) | 125 µg/mL (≈ 222 µM) | 200 µg/mL (≈ 355 µM) | 500 µg/mL (≈ 889 µM) | 250 µg/mL (≈ 444 µM) | 500 µg/mL (≈ 889 µM) | 250 µg/mL (≈ 444 µM) | 37% | 45% | 1.47 µg/mL (≈ 2.61 µM) | 200 µg/mL (≈ 355 µM) | 250 µg/mL (≈ 444 µM)
8 | Cc1nn(-c2ccccc2)c(-n2ccnc2)c1C1C(C(N)=O)=C(N)N(c2ccc(Cl)cc2)C2=C1C(=O)CC(C)(C)C2 (stereo not drawn) | 500 µg/mL (≈ 880 µM) | 200 µg/mL (≈ 352 µM) | 1000 µg/mL (≈ 1760 µM) | 250 µg/mL (≈ 440 µM) | 200 µg/mL (≈ 352 µM) | 250 µg/mL (≈ 440 µM) | 66% | 75% | 0.059 µg/mL (≈ 0.104 µM) | 250 µg/mL (≈ 440 µM) | 200 µg/mL (≈ 352 µM)
9 | COc1ccc(N2C(N)=C(C#N)C(c3c(C)nn(-c4ccccc4)c3-n3ccnc3)C3=C2CC(C)(C)CC3=O)cc1 (stereo not drawn) | 250 µg/mL (≈ 458 µM) | 100 µg/mL (≈ 183 µM) | 500 µg/mL (≈ 916 µM) | 1000 µg/mL (≈ 1830 µM) | 100 µg/mL (≈ 183 µM) | 200 µg/mL (≈ 367 µM) | 88% | 91% | 0.086 µg/mL (≈ 0.158 µM) | 100 µg/mL (≈ 183 µM) | 125 µg/mL (≈ 229 µM)
10 | Cc1nn(-c2ccccc2)c(-n2ccnc2)c1C1C(C(N)=O)=C(N)N(c2ccccc2)C2=C1C(=O)CC(C)(C)C2 (stereo not drawn) | 250 µg/mL (≈ 468 µM) | 125 µg/mL (≈ 234 µM) | 1000 µg/mL (≈ 1870 µM) | 250 µg/mL (≈ 468 µM) | 200 µg/mL (≈ 375 µM) | 200 µg/mL (≈ 375 µM) | 4% | 7% | 0.62 µg/mL (≈ 1.16 µM) | 250 µg/mL (≈ 468 µM) | 125 µg/mL (≈ 234 µM)
11 | CCOC(=O)C1=C(N)N(c2ccc(OC)cc2)C2=C(C(=O)CC(C)(C)C2)C1c1c(C)nn(-c2ccccc2)c1-n1ccnc1 (stereo not drawn) | 250 µg/mL (≈ 422 µM) | 250 µg/mL (≈ 422 µM) | 1000 µg/mL (≈ 1690 µM) | 1000 µg/mL (≈ 1690 µM) | 100 µg/mL (≈ 169 µM) | 100 µg/mL (≈ 169 µM) | 20% | 25% | 1.49 µg/mL (≈ 2.51 µM) | 200 µg/mL (≈ 337 µM) | 125 µg/mL (≈ 211 µM)
12 | CCn1cc(C(=O)O)c(=O)c2cc(F)c(N3CCNCC3)cc21 [NORFLOXACIN] | 50 µg/mL (≈ 157 µM) | 25 µg/mL (≈ 78.3 µM) |  |  | 250 µg/mL (≈ 783 µM) | 50 µg/mL (≈ 157 µM) |  |  |  | 50 µg/mL (≈ 157 µM) | 25 µg/mL (≈ 78.3 µM)
13 | Cc1nn(-c2ccccc2)c(-n2ccnc2)c1C1C(C#N)=C(N)N(c2ccccc2)C2=C1C(=O)CC(C)(C)C2 (stereo not drawn) | 100 µg/mL (≈ 194 µM) | 500 µg/mL (≈ 970 µM) | 500 µg/mL (≈ 970 µM) | 1000 µg/mL (≈ 1940 µM) | 500 µg/mL (≈ 970 µM) | 100 µg/mL (≈ 194 µM) | 28% | 33% | 1.08 µg/mL (≈ 2.1 µM) | 125 µg/mL (≈ 242 µM) | 250 µg/mL (≈ 485 µM)

Reference: ChEMBL document CHEMBL3232885, “Synthesis, characterization and pharmacological screening of some novel 5-imidazopyrazole incorporated polyhydroquinoline derivatives” (Eur J Med Chem, 2014)
